According to ChEMBL document CHEMBL4390704, “1-Aryl-3-(4-methoxybenzyl)ureas as potentially irreversible glycogen synthase kinase 3 inhibitors: Synthesis and biological evaluation” (Bioorg Med Chem Lett, 2019):
Activity calls are given as the source filed them. No cut-off for these calls is given here.

Molecular target: T1, Glycogen synthase kinase-3 beta (Homo sapiens, UniProt P49841)
Test: Time-dependent irreversible inhibition of recombinant human GSK3beta at 0.05 to 0.2 uM using prephosphorylated peptide as substrate by Kinase-glo luminescence assay
How it was run: (§1)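 Inhibitor pre-incubated with GSK-3β for varying lengths of time before the kinase reaction. Inhibition is expressed as percentage inhibition at each pre-incubation time.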
Target sequence in this assay (P49841 whole entry, looked up): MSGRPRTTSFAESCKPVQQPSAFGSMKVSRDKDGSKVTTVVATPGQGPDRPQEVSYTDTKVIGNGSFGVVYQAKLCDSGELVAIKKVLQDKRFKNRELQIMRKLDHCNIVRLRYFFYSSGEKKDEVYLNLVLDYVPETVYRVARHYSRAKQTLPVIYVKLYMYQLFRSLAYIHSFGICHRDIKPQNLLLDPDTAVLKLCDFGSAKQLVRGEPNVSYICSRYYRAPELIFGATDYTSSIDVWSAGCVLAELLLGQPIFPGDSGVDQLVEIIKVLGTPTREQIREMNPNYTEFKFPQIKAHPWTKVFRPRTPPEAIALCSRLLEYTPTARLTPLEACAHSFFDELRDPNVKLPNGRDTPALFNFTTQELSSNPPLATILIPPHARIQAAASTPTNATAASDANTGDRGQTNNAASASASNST

Row | SMILES | TDI
1 | COc1ccc(CNC(=O)Nc2nc3ccc(C(=O)CBr)cc3[nH]2)cc1 | Active

Molecular target: T1, Glycogen synthase kinase-3 beta
Test: Inhibition of recombinant human GSK3beta using prephosphorylated peptide as substrate measured after 30 mins by Kinase-glo luminescence assay
Target sequence in this assay (P49841 whole entry): as the sequence (P49841 whole entry, looked up) above

Row | SMILES | IC50
2 | COc1ccc(CNC(=O)Nc2nc3ccc(C(C)=O)cc3[nH]2)cc1 | 0.26 µM
3 | C=CC(=O)Nc1ccc2nc(NC(=O)NCc3ccc(OC)cc3)[nH]c2c1 | > 10 µM
4 | C=CC(=O)c1ccc2nc(NC(=O)NCc3ccc(OC)cc3)sc2c1 | 4.05 µM
5 | COc1ccc(CNC(=O)Nc2nc3ccc(C#N)cc3s2)cc1 | 0.11 µM
6 | C=CC(=O)Nc1ccc2nc(NC(=O)NCc3ccc(OC)cc3)sc2c1 | > 10 µM
7 | C=CC(=O)c1ccc2nc(NC(=O)NCc3ccc(OC)cc3)[nH]c2c1 | 1.82 µM
8 | COc1ccc(CNC(=O)Nc2nc3ccc(C(C)=O)cc3s2)cc1 | 2.26 µM
9 | C#CC(=O)c1ccc2nc(NC(=O)NCc3ccc(OC)cc3)[nH]c2c1 | 2.47 µM
10 | C#CC(=O)c1ccc2nc(NC(=O)NCc3ccc(OC)cc3)sc2c1 | 4.21 µM
11 | COc1ccc(CNC(=O)Nc2nc3ccc(C(=O)CBr)cc3[nH]2)cc1 | 0.13 µM
12 | COc1ccc(CNC(=O)Nc2nc3ccc(C(=O)CBr)cc3s2)cc1 | 0.77 µM
13 | COc1ccc(CNC(=O)Nc2nc3ccc(C#N)cc3[nH]2)cc1 | 0.086 µM

Molecular target: T1, Glycogen synthase kinase-3 beta
Test: Time-dependent irreversible inhibition of recombinant human GSK3beta at 0.05 to 0.1 uM using prephosphorylated peptide as substrate by Kinase-glo luminescence assay
How it was run: as §1
Target sequence in this assay (P49841 whole entry, looked up): as above

Row | SMILES | TDI
14 | COc1ccc(CNC(=O)Nc2nc3ccc(C#N)cc3[nH]2)cc1 | Active
